ChEMBL document CHEMBL1132979, “5-HT reuptake inhibitors with 5-HT(1B/1D) antagonistic activity: a new approach toward efficient antidepressants” (J Med Chem, 2000)

What was measured:
[1] = target: 5-hydroxytryptamine receptor 1B (Rattus norvegicus, UniProt P28564); assay: Binding affinity towards 5-hydroxytryptamine 1B receptor in rat frontal cortex using [125I]iodocyanopindolol as radio-ligand.; type: tissue-based
[2] = target: T1, 5-hydroxytryptamine receptor 1A (Rattus norvegicus, UniProt P19327); assay: Binding affinity towards 5-hydroxytryptamine 1A receptor in rat hippocampus using [3H]8-OH-DPAT as radio-ligand.
T1 sequence (P19327 whole entry): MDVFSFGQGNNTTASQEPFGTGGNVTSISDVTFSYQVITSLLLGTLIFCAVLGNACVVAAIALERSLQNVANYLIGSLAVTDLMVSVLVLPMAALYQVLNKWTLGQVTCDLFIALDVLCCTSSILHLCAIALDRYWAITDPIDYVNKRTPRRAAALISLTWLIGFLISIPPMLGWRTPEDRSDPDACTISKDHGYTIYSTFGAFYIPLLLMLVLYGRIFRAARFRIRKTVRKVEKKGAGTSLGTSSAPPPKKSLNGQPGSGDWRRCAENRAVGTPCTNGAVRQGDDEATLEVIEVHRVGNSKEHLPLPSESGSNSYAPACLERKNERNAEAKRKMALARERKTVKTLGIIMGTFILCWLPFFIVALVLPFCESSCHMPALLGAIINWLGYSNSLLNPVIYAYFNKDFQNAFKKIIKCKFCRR

Rattus norvegicus = organism: Rattus norvegicus; assay: [3H]5-HT reuptake inhibition in Rat brain synaptosomes.; type: functional
Cavia porcellus = organism: Cavia porcellus; assay: Sumatriptan induced inhibition of potassium evoked [3H]5-HT release from guinea pig cortex slices; type: functional
Method in brief: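 Cortex slices from male Dunkin-Hartley guinea pigs were loaded with [3H]5-HT for 30 min, then given potassium stimulation. Sumatriptan 3 µM alone (control), or with test compound at 30 nM, 300 nM or 3 µM, was superfused before and during S2. Basal-subtracted S2/S1 ratio is expressed as % of the sumatriptan-only ratio. Mean (±SEM) of 3-4 determinations.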

Oryctolagus cuniculus = organism: Oryctolagus cuniculus; assay: Inhibition of the contractile responses elicited by sumatriptan in rabbit saphenous vein (RSV); type: functional; conditions: read-out: pA2 (converted)
Method in brief: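 Isolated rabbit saphenous vein segments held in organ baths. Each segment received two sumatriptan concentration-response curves, the second after 60 min incubation with antagonist or control vehicle. Apparent pA2 was calculated from a single antagonist concentration in at least 3 preparations.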

Sequence of 5-hydroxytryptamine receptor 1B (P28564 whole entry): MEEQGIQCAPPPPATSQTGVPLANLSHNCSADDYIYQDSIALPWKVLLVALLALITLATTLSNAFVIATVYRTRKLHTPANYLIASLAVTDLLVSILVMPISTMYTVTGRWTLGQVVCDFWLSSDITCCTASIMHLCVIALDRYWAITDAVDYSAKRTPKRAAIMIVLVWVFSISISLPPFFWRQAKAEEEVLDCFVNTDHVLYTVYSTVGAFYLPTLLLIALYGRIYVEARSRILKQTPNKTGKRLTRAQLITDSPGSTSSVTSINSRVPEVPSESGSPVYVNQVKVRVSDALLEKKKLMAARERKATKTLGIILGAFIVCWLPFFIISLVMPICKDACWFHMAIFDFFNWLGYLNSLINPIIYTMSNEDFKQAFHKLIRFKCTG

| SMILES | IC50 [1] [nM] | IC50 [2] [nM] | IC50 (Rattus norvegicus) [nM] | Release (Cavia porcellus) [%] | Kb (Oryctolagus cuniculus) [nM] |
| --- | --- | --- | --- | --- | --- |
| COc1ccc(NC(=O)NCCc2c[nH]c3ccc(O)cc23)cc1N1CCN(C)CC1 | 467 | 57 | 314 |  |  |
| NC(=O)c1ccc2[nH]cc(C3CCNCC3)c2c1 |  |  | > 100 |  |  |
| NCCN1CCC(c2c[nH]c3cc(F)ccc23)CC1 |  |  | 11 |  |  |
| Fc1ccc2[nH]cc(CCCCN3CCNCC3)c2c1 |  |  | 0.15 |  |  |
| COc1ccc(NC(=O)N2CCc3[nH]c4ccc(F)cc4c3C2)cc1N1CCN(C)CC1 | 567 | > 800 | 469 |  |  |
| COc1ccc(NC(=O)N2CCN(CCCCc3c[nH]c4ccc(F)cc34)CC2)cc1N1CCN(C)CC1 | 77 | 50 | 0.7 | 120 | 20 |
| COc1ccc(NC(=O)N2CCC(c3c[nH]c4ccccc34)CC2)cc1N1CCN(C)CC1 | 50 | 400 | 200 | 127 | 20 |
| CN1CCC2(CC1)COc1ccc(NC(=O)NCCN3CCC(c4c[nH]c5cc(F)ccc45)CC3)cc12 | 300 | 700 | 2.2 |  |  |
| Cc1nc(-c2ccc(-c3ccc(C(=O)Nc4ccc5c(c4)C4(CCN(C)CC4)CO5)cc3)c(C)c2)no1 | 2.1 |  | > 1000 | 134 |  |
| Fc1ccc2[nH]c3c(c2c1)CNCC3 |  |  | > 100 |  |  |
| COc1ccc(NC(=O)N2CCC(c3c[nH]c4cccc(F)c34)CC2)cc1N1CCN(C)CC1 | 50 | 300 | 65 | 145 | 2 |
| COc1ccc(NC(=O)NCCN2CCC(c3c[nH]c4cc(F)ccc34)CC2)cc1N1CCN(C)CC1 | 223 | 160 | 1.9 |  |  |
| c1ccc2c(C3CCNCC3)c[nH]c2c1 |  |  | 60 |  |  |
| COc1ccc(NC(=O)NCCc2c[nH]c3ccc(F)cc23)cc1N1CCN(C)CC1 | 63 | 27 | 387 | 134 | 20 |
| COc1ccc(NC(=O)N2CCC(c3c[nH]c4ccc(F)cc34)CC2)cc1N1CCN(C)CC1 | 85 | 367 | 21 | 151 | 15.8 |
| COc1ccc(N)cc1N1CCN(C)CC1 |  |  | > 1000 |  |  |
| COc1ccc(NC(=O)N2CCC(c3c[nH]c4ccc(C(N)=O)cc34)CC2)cc1N1CCN(C)CC1 | 113 | 17 | 472 | 217 | 15.8 |

| SMILES | IC50 [1] [nM] | IC50 [2] [nM] | IC50 (Rattus norvegicus) [nM] | Release (Cavia porcellus) [%] | Kb (Oryctolagus cuniculus) [nM] |
| --- | --- | --- | --- | --- | --- |
| CN1CCC2(CC1)COc1ccc(N)cc12 |  |  | > 1000 |  |  |
| NCCc1c[nH]c2ccc(F)cc12 |  |  | 130 |  |  |
| Fc1ccc2[nH]cc(C3CCNCC3)c2c1 |  |  | 55 |  |  |
| Fc1ccc2[nH]cc(C3CCNC3)c2c1 (stereo not drawn) |  |  | 45 |  |  |
| CN1CCC2(CC1)COc1ccc(NC(=O)N3CCC(c4c[nH]c5ccc(F)cc45)CC3)cc12 | 23 | > 200 | 0.2 | 125 | 50.1 |
| COc1ccc(N)cc1OCCN(C)C |  |  | > 1000 |  |  |
| Fc1cccc2[nH]cc(C3CCNCC3)c12 |  |  | 60 |  |  |
| COc1ccc(NC(=O)N2CCC(c3c[nH]c4cc(F)ccc34)CC2)cc1N1CCN(C)CC1 | 80 | 667 | 49 | 169 | 25.1 |
| COc1ccc(NC(=O)NCCN2CCC(c3c[nH]c4cc(F)ccc34)CC2)cc1OCCN(C)C | 133 | 233 | 1.2 |  |  |
| COc1ccc(NC(=O)N2CCC(c3c[nH]c4ccc(F)cc34)C2)cc1N1CCN(C)CC1 (stereo not drawn) | 233 | 100 | 106 |  |  |
| COc1ccc(NC(=O)N2CCC(CCc3c[nH]c4ccccc34)CC2)cc1N1CCN(C)CC1 | 120 | > 300 | 10 | 121 | 20 |
| Fc1ccc2c(C3CCNCC3)c[nH]c2c1 |  |  | 20 |  |  |
| COc1ccc(NC(=O)N2CCC(c3c[nH]c4ccc(F)cc34)CC2)cc1OCCN(C)C | 633 | > 500 | 4 |  |  |
| N#Cc1ccc2[nH]cc(C3CCNCC3)c2c1 |  |  | 58 |  |  |
| COc1ccc(NC(=O)N2CCC(c3c[nH]c4ccc(C#N)cc34)CC2)cc1N1CCN(C)CC1 | 267 | 233 | 1.9 | 167 | 10 |
| COc1ccc(NC(=O)c2ccc(-c3ccc(-c4noc(C)n4)cc3C)cc2)cc1N1CCN(C)CC1 [GR-127935] |  | 360 | 1000 | 114 | 0.398 |
| c1ccc2c(CCC3CCNCC3)c[nH]c2c1 [INDALPINE] |  |  | 1 |  |  |
